Results as given in PMC2659327 (Nature chemical biology, 2009).
Where “and” joins values, the source holds several entries; their conditions need not be identical. Equal entries are not always repeated.

Experiments:
[1] = tested on: inositol 1,4,5-trisphosphate-mediated Ca^2+ release; assay: inositol 1,4,5-trisphosphate-mediated Ca2+ release in sea urchin egg homogenate; type: biochemical, Lytechinus pictus; conditions: read-out: EC50, Ca2+ release
How it was run: (§1)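 Lytechinus pictus egg homogenate with the Ca2+ dye fluo-3 and ATP. Second messenger added and Ca2+ release followed as fluo-3 fluorescence (RFU), in a plate reader (2-4 replicates) or a fluorimeter.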

[2] = tested on: NAADP-mediated Ca^2+ release; assay: NAADP-mediated Ca2+ release bioassay in sea urchin egg homogenate; type: biochemical, Lytechinus pictus; conditions: for Ca2+ release induced by the compound itself in the bioassay: compound at 125 μM
[3] = tested on: glucose-induced Ca^2+ increases in mouse pancreatic islets; assay: glucose-induced Ca2+ signaling in isolated pancreatic islets; type: cell-based; conditions: isolated mouse islet, glucose 10 mM, compound 100 μM
[4] = tested on: voltage-gated Ca^2+ channels; assay: KCl depolarization-induced Ca2+ transient in islets; type: cell-based, mouse; conditions: 100 μM compound; glucose 10 mM, diazoxide 100 μM, KCl 45 mM
How it was run: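 Pancreatic beta cells loaded with fura-PE3 acetoxymethyl ester for Ca2+ imaging. Cells were held in glucose and diazoxide, then depolarized with KCl with or without test compound in the bath. Data given as mean ± standard error of the mean and compared by one-tailed t-tests.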

[5] = tested on: sea urchin egg binding protein (NAADP receptor); assay: [32P]NAADP radioligand displacement binding assay, sea urchin egg homogenate; parameters: species or system Lytechinus pictus
[6] = tested on: mouse pancreatic beta cells; assay: NAADP-mediated Ca2+ spiking in patch-clamped pancreatic beta cells; type: cell-based; conditions: pre-incubation with 125 μM in bathing solution; NAADP 50 nM via patch pipette
How it was run: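 Whole-cell patch clamp at room temperature. Borosilicate pipettes were 3–5 MΩ and the holding potential was −70 mV. Test compound was pre-incubated in the bath. Read-out was Ca2+-dependent current traces.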

[7] = tested on: mitochondrial metabolism (NAD(P)H); assay: glucose-induced NAD; type: cell-based, mouse; conditions: 100 μM compound
How it was run: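 Islets of Langerhans were pre-incubated 60 min at 37°C in control medium containing 3 mM glucose. NAD(P)H autofluorescence was recorded at 360 nm excitation and >470 nm emission. Changes were expressed as percent of basal values within the same islet.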

intact sea urchin eggs = assay: NAADP-induced Ca2+ release in intact sea urchin eggs; type: cell-based; conditions: 100 μM compound in artificial seawater; NAADP microinjected
[8] = solubility in 25% dimethylsulfoxide or 25% dimethylformamide; type: physicochemical
[9] = tested on: cyclic ADP-ribose-mediated Ca^2+ release; assay: cyclic ADP-ribose-mediated Ca2+ release in sea urchin egg homogenate; type: biochemical, Lytechinus pictus; conditions: read-out: EC50, Ca2+ release
How it was run: as §1

## FC(F)(F)c1cccc(N2CCN(Cn3nc(COc4ccccc4)n(-c4ccccc4)c3=S)CC2)c1 [Ned-16]
[2]
  Ca2+ release induced by the compound itself in the bioassay: induced irreversible Ca^2+ release

## COc1ccc(C2N[C@H](C(=O)O)Cc3c2[nH]c2ccccc32)cc1CN1CCN(c2ccccc2F)CC1 (stereo partly shown) [Ned-19]
[2]; commercial Ned-19
  Hill coefficient, inhibition of NAADP-mediated Ca2+ release: −0.6
[2]; constant presence of 125 μM compound (figure legend: 100 μM)
  effect on NAADP concentration-response curve: reduced the maximum release and shifted the EC50 to the right
[3]
  effect on glucose-induced Ca2+ signal: reduced the amplitude of the oscillations and reduced the elevated plateau to the nonstimulated level
[4]
  KCl depolarization-induced Ca2+ transient: unaltered
[5]; Ned-19 10 μM, after 5 days of incubation
  dissociation from the NAADP receptor (recovery of [32P]NAADP binding): only about half the bound Ned-19 dissociates
[5]; commercial Ned-19
  Hill coefficient, [32P]NAADP binding competition: −2.3
[6]
  NAADP-mediated Ca2+ spiking: blocked NAADP-mediated Ca^2+ spiking
[7]
  glucose-induced increase in NADH and NADPH fluorescence: still occurred
Intact sea urchin eggs
  NAADP-induced Ca2+ increase in intact sea urchin eggs: failed to elicit a Ca^2+ increase

## C=C1NN(c2nc(-c3cccc([N+](=O)[O-])c3)cs2)C(=O)/C1=N/Nc1ccc(Cl)cc1C(=O)c1ccccc1 [Nrd-7]
[8]
  solubility: sparingly soluble

## COc1ccc2[nH]c(C(=O)O)c(CCNC(=O)CO/N=C3/C=C[C@@]4(C)C(=C3)CC[C@@H]3[C@H]4CC[C@]4(C)[C@H]3CC[C@]4(C)O)c2c1 [Nrd-10]
[2]
  Ca2+ release induced by the compound itself in the bioassay: induced irreversible Ca^2+ release

## CCC(=O)N1N=C(c2ccc(C3=NN(C(=O)CC)[C@H](c4cccc(OC)c4OC)C3)cc2)C[C@H]1c1cccc(OC)c1OC [Nrd-11]
[8]
  solubility: sparingly soluble

## N=c1c2ncn3c2ncn1[C@@H]1O[C@H](COP(=O)(O)OP(=O)(O)OC[C@H]2O[C@@H]3[C@H](O)[C@@H]2O)[C@@H](O)[C@H]1O [cADPR, cyclic ADP-ribose]
[9]
  EC50: 300 nM

## nicotinic acid adenine dinucleotide phosphate [NAADP, reference compound]
[2]; read-out: EC50, Ca2+ release, sea urchin egg homogenate
  EC50: 35 nM and 30 to 50 nM
